Laboratory results taken from ChEMBL document CHEMBL3091450, “Melosuavines A-H, cytotoxic bisindole alkaloid derivatives from Melodinus suaveolens” (J Nat Prod, 2013).

Legend:
Format in all cases: functional, cell-based
[1] = test system: SW480; assay: Cytotoxicity against human SW480 cells after 48 hrs by MTT assay; details: SW480, 48 h
Outline: (§1)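 Cells kept in RPMI-1640 or DMEM with 10% FBS, 37 °C, 5% CO2. Adherent lines plated and left 12 h to attach; suspension cells (HL-60) plated at 1 × 10^5 cells/mL just before dosing. Compounds in DMSO at 0.064, 0.32, 1.6, 8 and 40 μM, triplicate wells, 48 h; cisplatin positive control. MTT viability read-out, IC50 by Reed and Muench method.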

[2] = test system: MCF7; assay: Cytotoxicity against human MCF7 cells after 48 hrs by MTT assay; details: MCF7, 48 h; outline: as §1
[3] = Cytotoxicity against human […] cells after 48 hrs by MTT assay; outline: as §1
[4] = test system: A549; assay: Cytotoxicity against human A549 cells after 48 hrs by MTT assay; details: A549, 48 h; outline: as §1
[5] = test system: HL-60; assay: Cytotoxicity against human HL60 cells after 48 hrs by MTT assay; details: HL-60, 48 h; outline: as §1

CC[C@]12C=CCN3CCc4c(n(c5ccccc45)[C@@H](c4cc5c(cc4OC)NC4=C(C(=O)OC)C[C@]6(CC)C=CCN7CC[C@@]45[C@@H]76)C1)[C@@H]32 (relative stereo) showed an IC50 [1] greater than 40 µM, an IC50 [2] greater than 40 µM and an IC50 [3] greater than 40 µM. The IC50 [4] was greater than 40 µM and the IC50 [5] was greater than 40 µM.
C=C[C@]12C=CCN3[C@@H](c4cc5c(cc4O)NC4=C(C(=O)OC)C[C@]6(CC)C=CCN7CC[C@@]45[C@@H]76)C[C@@]4(c5ccccc5NC(=O)[C@]4(C(=O)OC)C1)[C@@H]32 (relative stereo) showed an IC50 [1] greater than 40 µM, an IC50 [2] greater than 40 µM and an IC50 [3] of 29 µM. The IC50 [4] was greater than 40 µM and the IC50 [5] was 17.6 µM.
Compound C=C[C@]12C=C[C@H](c3cc4c(cc3O)NC3=C(C(=O)OC)C[C@]5(CC)C=CCN6CC[C@@]34[C@@H]65)N3CC[C@@]4(c5ccccc5NC(=O)[C@]4(C(=O)OC)C1)[C@@H]32 (relative stereo) has an IC50 [1] of 9.8 µM, an IC50 [2] of 11.6 µM and an IC50 [3] of 5.9 µM. It also gave an IC50 [4] of 11 µM and an IC50 [5] of 2.6 µM.
Work on CC[C@]12C=CCN3CC[C@]4(C(=C(C(=O)OC)C1)Nc1cc(O)c([C@@H]5C[C@]67c8ccccc8N[C@@]68CC[C@]6(C=CCN5[C@@H]67)C[C@H]8C(=O)OC)cc14)[C@@H]32 (relative stereo) yielded an IC50 [1] of 3.8 µM, an IC50 [2] of 9.5 µM and an IC50 [3] of 3.1 µM. For the same compound, the IC50 [4] was 3.4 µM and the IC50 [5] was 1 µM.
Work on CC[C@]12C=CCN3CC[C@]4(C(=C(C(=O)OC)C1)Nc1cc(O)c([C@H]5C=C[C@@]6(CC)CC(C(=O)OC)=C7Nc8cc(O)ccc8[C@@]78CCN5[C@@H]68)cc14)[C@@H]32 (relative stereo) yielded an IC50 [1] of 12.5 µM, an IC50 [2] of 10.7 µM and an IC50 [3] of 12.6 µM. The IC50 [4] was 12.4 µM and the IC50 [5] was 4.8 µM.
CC[C@]12C=CCN3CC[C@]4(C(=C(C(=O)OC)C1)Nc1cc(O)c([C@@H]5[C@@H]6O[C@@H]6[C@@]6(CC)CC(C(=O)OC)=C7Nc8cc(O)ccc8[C@@]78CCN5[C@@H]68)cc14)[C@@H]32 (relative stereo) showed an IC50 [1] of 14.4 µM, an IC50 [2] of 11.6 µM and an IC50 [3] of 13.8 µM. For the same compound, the IC50 [4] was 9.7 µM and the IC50 [5] was 5.5 µM.
CC[C@]12C=CCN3CC[C@]4(C(=C(C(=O)OC)C1)Nc1cc(O)c([C@@H]5C=C[C@@]6(CC)CC(C(=O)OC)=C7Nc8cc(O)ccc8[C@@]78CCN5[C@@H]68)cc14)[C@@H]32 (relative stereo) gave an IC50 [1] of 4 µM, an IC50 [2] of 6.6 µM and an IC50 [3] of 3.6 µM. It also gave an IC50 [4] of 7.5 µM and an IC50 [5] of 3.5 µM.
With CC[C@]12C=CCN3CCc4c(n(c5ccccc45)[C@@H](c4cc5c(cc4O)NC4=C(C(=O)OC)C[C@]6(CC)C=CCN7CC[C@@]45[C@@H]76)C1)[C@@H]32 the IC50 [1] was 9.7 µM, the IC50 [2] was 9.5 µM and the IC50 [3] was 10 µM. The IC50 [4] was 14.3 µM and the IC50 [5] was 3.6 µM.
CC[C@]12C=CCN3CC[C@]4(C(=C(C(=O)OC)C1)Nc1cc(O)c([C@@H]5[C@@H]6O[C@@H]6[C@]67CC[C@@]8(Nc9ccccc9[C@@]89CCN5[C@@H]69)[C@H](C(=O)OC)C7)cc14)[C@@H]32 (relative stereo) showed an IC50 [1] greater than 40 µM, an IC50 [2] greater than 40 µM and an IC50 [3] greater than 40 µM. The IC50 [4] was greater than 40 µM and the IC50 [5] was greater than 40 µM.
For C=C[C@]12C=C[C@@H](c3cc4c(cc3O)NC3=C(C(=O)OC)C[C@]5(CC)C=CCN6CC[C@@]34[C@@H]65)N3CC[C@@]4(c5ccccc5NC(=O)[C@]4(C(=O)OC)C1)[C@@H]32 (relative stereo), the IC50 [1] was 2.9 µM, the IC50 [2] was 6.1 µM and the IC50 [3] was 3.1 µM. For the same compound, the IC50 [4] was 8.9 µM and the IC50 [5] was 2.8 µM.
